From PubChem BioAssay
Rad51 HR inh = human RAD51 strand exchange inhibitors, primary screen, biochemical, fluorescence; DNA repair protein RAD51 homolog 1 (Homo sapiens), Q06609; hRad51 DNA strand exchange, fluorescence dequenching; inhibition, % at 10 µM; hit rate 0.085% among 200,000;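 active = inhibition above 40% at the single screening dose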;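 note: 0% = DMSO control wells and 100% = blanks with heterologous ssDNA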
Target sequence (Q06609 whole entry, looked up): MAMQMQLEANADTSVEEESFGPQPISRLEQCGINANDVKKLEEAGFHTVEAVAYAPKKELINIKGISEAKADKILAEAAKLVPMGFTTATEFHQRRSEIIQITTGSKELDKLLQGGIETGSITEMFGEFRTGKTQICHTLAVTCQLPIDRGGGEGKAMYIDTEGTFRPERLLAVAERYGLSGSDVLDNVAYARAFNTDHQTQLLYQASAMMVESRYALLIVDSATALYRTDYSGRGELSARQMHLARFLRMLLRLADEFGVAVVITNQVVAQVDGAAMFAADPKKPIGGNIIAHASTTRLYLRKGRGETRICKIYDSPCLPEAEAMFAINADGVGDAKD
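Test system: preformed human Rad51 ssDNA filaments; also added: Donor/quencher-labelled 47-bp dsDNA substrate; doses: 10 µM final, single point; times: 37 °C 15-min filament assembly, 30-min compound preincubation, 15-min exchange; detection: FRET fluorescence dequenching, excitation 485 nm, emission 520 nm; read-out basis: Fluorescence-based percent inhibition, control- and blank-normalised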
STAT1 activator = STAT1 signaling activators, primary screen, cell-based, HTS, luciferase reporter; NIH 3T3 STAT1-luciferase reporter, IFN-gamma, luminescence; 100% = IFN-gamma alone, no compound; activation (% of control), % at 5.5 µM; hit rate 2.6% among 200,000;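 active = activation above the screen-wide mean activation plus 3 SD, cut at about 130% in these data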;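 note: raw ratio to IFN-gamma control signal so 100% means no change and 0% no light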
APP 5'UTR act = activators of APP 5'UTR luciferase reporter, primary screen, SH-SY5Y cells; SH-SY5Y APP 5'UTR luciferase reporter, luminescence; zero percent = DMSO vehicle wells; activation, % at 2 µM; hit rate 1% among 190,000;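 active = activation above a set limit, based on mean plus 3 SD of controls, cut at about 140% in these data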
FLuc act counter = FLuc activators, initial screening, artefact control for FLuc-dependent activation tests, biochemical, ATPlite luminescence; Luciferin 4-monooxygenase (Photinus pyralis), P08659; ATPlite luciferase biochemical, 10 min; 0 = ATP-free wells, 1 = DMSO control; activation factor at 10 µM; 200,000 tested, under 10 active;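 active = luciferase activation factor, scaled between plate controls, of at least 2 with compound at 10 µM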
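Material: Luciferase/luciferin reagent mix; Doses: test compounds dosed from 2 mM stocks in 100% DMSO; Schedule: 10 min incubation after luciferase reagent addition, room temperature; Measured by: luminescence from luciferase reaction; Read-out: luminescence gain marking luciferase activators.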
NF-kB expr up = activators of NF-kB expression in neurons, primary screen, cell-based, HTS | human neuronal cells, NF-kB reporter expression; active compounds read high | fold change at 12.5 µM | hit rate 1.6% among 190,000 | AID 1239, 2008; in the data active = fold change above about 3.3
FLuc inh counter = firefly luciferase enzyme inhibitors, primary screen, artefact control for luciferase-based inhibitor screens, biochemical, luminescence, ATPLite; Luciferin 4-monooxygenase (Photinus pyralis), P08659; 10 min; inhibition, % at 10 µM; hit rate 1.5% among 200,000;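 active = inhibition above about 50% when tested at 10 µM, limit read from the data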
STAT1 activ conf = STAT1 signaling activators, confirmation, cell-based, HTS, luciferase reporter | shares compounds with STAT1 activator | NIH 3T3 STAT1-luciferase reporter, IFN-gamma potentiation, luminescence; 100% = IFN-gamma EC80 alone, no compound | activation (% of control), % at 5.7 µM | hit rate 97% among 1,200;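 active = activation above a set limit carried over from the earlier primary STAT1 screen, cut at about 140% in these data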;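 note: simple ratio to median IFN-gamma plus DMSO wells so 0% means no light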
NFkB act STAT1ct = NF-kB reporter activators, TNF-alpha stimulated, counter-screen for STAT1 activator project, cell-based, HEK293T, luciferase luminescence; shares compounds with STAT1 activator; 100% = TNF-alpha with vehicle only; activation (% of control), % at 5.7 µM; hit rate 43% among 1,200;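 active = activation above the mean of solvent-only control wells plus 3 SD, set per campaign, cut at about 130% in these data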;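 note: TNF-alpha given at a submaximal dose yielding about 80% of full reporter signal; values are well signal over median control so 100% means no change and 0% no light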
STAT3 act 2 = STAT3 reporter activation by STAT1 hits, confirmation, counter-screen for STAT1 activator project, U3A cells, luciferase, luminescence; IL-6; cells lack STAT1; 100 = IL-6 alone, no compound effect; activation (% of control), % at 5.7 µM; shares compounds with STAT1 activator; hit rate 46% among 1,200;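 active = activation above the solvent-only control well mean plus 3 SD, set per plate batch, cut at about 110% in these data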;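 note: 0% = no luminescence and 100% = median IL-6 plus DMSO wells; higher means more STAT3 reporter activation so hits are non-selective activators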
Active calls of the source: *. Rows were chosen to be rich in hits. Some 3.9% of all compounds tested hit in one or more screens of this group.

What do the screens show for `CN1C2CCC1/C(=C/c1ccccn1)C(=O)/C2=C\c1ccccn1`?
Rad51 HR inh: 1.4; STAT1 activator: 209.1*; APP 5'UTR act: -94.6; FLuc act counter: 1.1; NF-kB expr up: 0.47; FLuc inh counter: -9.2; STAT1 activ conf: 476.9*; NFkB act STAT1ct: 252.3*; STAT3 act 2: 56.5

How did N#CSCC(=O)N1c2ccccc2CCc2ccccc21 do in these assays?
Rad51 HR inh: 11.3; STAT1 activator: 95.7; APP 5'UTR act: -19.0; FLuc act counter: 1.1; NF-kB expr up: 1.12; FLuc inh counter: -7.3

Results for Cc1nn(Cc2ccccc2)c(C)c1C(=O)NCc1ccccc1F ?
Rad51 HR inh: 44.2*; STAT1 activator: 100.9; APP 5'UTR act: 7.6; FLuc act counter: 1; NF-kB expr up: 1.21; FLuc inh counter: -2.4

Results for CN1CC[C@@H](c2ccc(F)cc2)[C@H](COc2ccc3c(c2)OCO3)C1 ?
Rad51 HR inh: -3.0

What do the screens show for `N=C1c2ccccc2CN1CC(=O)c1ccccc1`?
Rad51 HR inh: -1.0; STAT1 activator: 182.4*; APP 5'UTR act: 142.9*; FLuc act counter: 1; NF-kB expr up: 7.81*; FLuc inh counter: 2.8; STAT1 activ conf: 153.9*; NFkB act STAT1ct: 129.9; STAT3 act 2: 119.0*

What do the screens show for `C=CCNC(=S)/N=C/c1c(O)[nH]c(=O)[nH]c1=O`?
Rad51 HR inh: -0.5; STAT1 activator: 96.5; APP 5'UTR act: 2.6; FLuc act counter: 1; NF-kB expr up: 0.97; FLuc inh counter: 2.5

How did Cc1cc(C(=O)CS(=O)(=O)c2ccccc2)cc(C)c1OC(=O)N(C)C do in these assays?
Rad51 HR inh: 1.4; STAT1 activator: 123.9; APP 5'UTR act: 50.0; FLuc act counter: 0.2; NF-kB expr up: 1.96; FLuc inh counter: 77.9*

How did N=C1c2ccccc2CN1NC(=O)c1ccccc1 do in these assays?
Rad51 HR inh: 15.2; STAT1 activator: 103.3; APP 5'UTR act: 38.0; FLuc act counter: 1; NF-kB expr up: 1.19; FLuc inh counter: -4.1

Results for NC(=S)/N=C/c1c(O)[nH]c(=O)[nH]c1=O ?
Rad51 HR inh: 15.4; STAT1 activator: 99.0; APP 5'UTR act: 23.9; FLuc act counter: 1; NF-kB expr up: 3.4*; FLuc inh counter: -1.9

How did Cc1nn(Cc2ccccc2)c(C)c1C(=O)O do in these assays?
Rad51 HR inh: 4.1; STAT1 activator: 99.7; APP 5'UTR act: 20.7; FLuc act counter: 1; NF-kB expr up: 0.98; FLuc inh counter: -4.3

What do the screens show for `CSc1ncc(/C=C2/C(=O)NC(=O)N(c3ccc(Cl)cc3)C2=O)cn1`?
Rad51 HR inh: -4.8; STAT1 activator: 98.2; APP 5'UTR act: 6.6; FLuc act counter: 1.1; NF-kB expr up: 1.3; FLuc inh counter: -13.0

Results for CS(=O)(=O)c1ccc(C2=C(c3ccccc3)C(=O)OC2)cc1 ?
Rad51 HR inh: -4.5

How did COc1ccc(CC2(CCc3ccncc3)C(=O)NC(=O)NC2=O)c(OC)c1 do in these assays?
Rad51 HR inh: -4.0; STAT1 activator: 106.3; APP 5'UTR act: -4.6; FLuc act counter: 1; NF-kB expr up: 1.07; FLuc inh counter: -0.1
